Experimental data reported in paper PMC9716449 (International Journal of Tryptophan Research : IJTR, 2022).
Entries after “also recorded” stand apart in the source; their conditions may differ. Blank lines part the entries; values can stand above or below the compound they belong to.

What was measured:
NK-92MI cells [1] = test: Granzyme B production assay in NK-92MI; format: cell-based, human; conditions: NK-92MI treated with Kyn 72 h, then 5.5 h fresh medium; ELISA
Summary of the method: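 NK-92MI cells were pre-cultured for 72 h with Kyn, then moved to fresh medium without Kyn for 5.5 h. Culture supernatant was collected and granzyme B quantified with a human granzyme B ELISA following the kit protocol.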

NK-92MI cells [2] = test: NK-92MI viability after addition of Kyn; format: cell-based, human; conditions: 72 h after addition of Kyn
[3] = tested on: A172 cells expressing IDO1 and TDO; test: Kyn production in A172 cells expressing IDO1 and TDO by IFN-γ stimulation; format: cell-based, human; conditions: IFN-γ 10 ng/mL; 524 μM L-Trp, 24 hours
Summary of the method: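 A172 cells, grown 24 h after seeding, were given test compound 1 h before co-addition of L-Trp (final 524 μM) and IFN-γ (final 10 ng/mL) to express IDO1 and TDO. After 24 h, Kyn was quantified by Ehrlich reaction (CCl₃COOH plus p-dimethylaminobenzaldehyde in acetic acid) at 460 nm. IFN-γ-stimulated, DMSO-treated cells served as control. Triplicates; 3 independent experiments.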

rhTDO [4] = target: T1, rhTDO (Homo sapiens, UniProt P48775); test: Kinetics analysis; format: biochemical; conditions: Lineweaver-Burk plot; 680C91 0.5 and 1 μM, PVZB3001 1 and 2 μM
Summary of the method: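 Mode of inhibition was taken from Lineweaver–Burk plots of the recombinant human enzyme, plotting inverse initial rate against inverse L-Trp concentration with or without test compound. DMSO served as control.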

A172 (TDO) = test: Cell-based Kyn production assay in A172 cells; design: species or system human; conditions: A172 cells expressing TDO
Summary of the method: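 TDO-dependent Kyn production: A172 cells were seeded and grown 24 h, exposed to test compound for 1 h, then given L-Trp (final 524 μM) without cytokine and cultured 24 h. Kyn was detected by Ehrlich reaction, adding aqueous 7% CCl₃COOH mixed 2:5 with 2% p-dimethylaminobenzaldehyde in acetic acid, and absorbance read at 460 nm. Triplicate samples; 3 independent experiments.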

rhIDO1 = rhIDO1 (Homo sapiens, UniProt P14902); test: Enzyme assay; format: biochemical; conditions: read-out: IC50 value on rhIDO1; cell-free; 200 μM L-Trp
TDO [5] = test: TDO mRNA expression in A172 cells; format: cell-based, human; conditions: for TDO expression: mRNA and Western blot (Supplemental Figure 2)
TDO [6] = test: Western blot of TDO protein in A172 cells; format: cell-based, human; conditions: at 1000 nM
Summary of the method: (§1)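 Cells were lysed in RIPA buffer with protease inhibitors. Lysate (20–30 μg protein/lane) was separated by polyacrylamide gel electrophoresis and transferred to PVDF. Membranes were blocked with 5% skim milk or a signal-enhancing blocking reagent, then probed with primary antibody overnight at 4°C and secondary antibody 1 h at room temperature. Bands were visualised by ECL imaging.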

ERK1/2 = test: Western blot of ERK1/2 phosphorylation in A172 cells; format: cell-based, human
Summary of the method: as §1

rhTDO [7] = target: T1, rhTDO; test: Enzyme assay; format: biochemical
A172 cells = test: Cell viability assay; format: cell-based, human
Summary of the method: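 A172 cells were seeded and grown 24 h, then given test compound for 1 h before L-Trp (final 524 μM), with no IFN-γ. After 24 h of culture, WST-8 was added for 40–60 min at 37°C and absorbance read at 450 nm. Triplicate samples; 3 independent experiments.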

CT26-Ido1 tumors = test: Antitumor activity in mice bearing CT26-Ido1 tumors; format: in vivo, mouse; conditions: oral, 50.0 mg/kg
Summary of the method: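 Female BALB/c mice (6 weeks) received 1 × 10⁵ CT26-Ido1 cells s.c. in the right and left dorsal regions. On day 6 they were randomised (n = 8) to vehicle or 12.5, 25 or 50 mg/kg p.o. once daily. Caliper diameters were taken every 2 days to day 14, with V = (W² × L)/2. Tumours were weighed on day 14 and %IR was taken from mean tumour weights versus vehicle. Body weight every 2 days was expressed relative to day 1. Tumour Kyn and Trp were measured by ELISA after dissociation in PBS.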

T1 sequence (P48775 whole entry): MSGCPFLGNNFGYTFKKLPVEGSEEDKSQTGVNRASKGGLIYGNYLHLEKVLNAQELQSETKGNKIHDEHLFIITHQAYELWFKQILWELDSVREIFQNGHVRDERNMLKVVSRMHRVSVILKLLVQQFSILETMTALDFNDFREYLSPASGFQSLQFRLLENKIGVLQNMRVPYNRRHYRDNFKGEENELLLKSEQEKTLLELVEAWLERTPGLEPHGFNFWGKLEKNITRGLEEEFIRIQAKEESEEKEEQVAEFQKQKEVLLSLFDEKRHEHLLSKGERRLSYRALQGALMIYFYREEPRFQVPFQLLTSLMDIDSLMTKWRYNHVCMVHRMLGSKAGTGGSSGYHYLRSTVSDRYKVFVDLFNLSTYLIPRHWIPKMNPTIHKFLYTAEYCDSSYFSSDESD
Chain of rhIDO1 (P14902 whole entry): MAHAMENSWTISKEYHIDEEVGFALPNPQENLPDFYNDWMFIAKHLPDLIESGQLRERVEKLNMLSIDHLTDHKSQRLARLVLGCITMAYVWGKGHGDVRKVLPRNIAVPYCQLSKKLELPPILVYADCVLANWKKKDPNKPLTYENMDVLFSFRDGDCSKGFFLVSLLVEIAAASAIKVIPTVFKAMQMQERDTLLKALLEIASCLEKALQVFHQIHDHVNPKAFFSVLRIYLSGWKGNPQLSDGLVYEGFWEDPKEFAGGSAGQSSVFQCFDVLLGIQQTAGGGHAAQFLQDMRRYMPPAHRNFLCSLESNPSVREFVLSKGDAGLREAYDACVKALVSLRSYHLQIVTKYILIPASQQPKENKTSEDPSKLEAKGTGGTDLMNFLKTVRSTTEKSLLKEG

SMILES: Nc1ccccc1C(=O)CC(N)C(=O)O (stereo not shown) [Kyn, Kynurenine]
- Granzyme B production (NK-92MI cells [1]): reduced
- Viability of NK-92MI cells (NK-92MI cells [2]): reduced

- Inhibition pattern against TDO (rhTDO [4]): competitive inhibition
- IC50 (rhIDO1): > 10 µM
SMILES: Fc1ccc2c(/C=C/c3cccnc3)c[nH]c2c1 [680C91]
- Kyn production in A172 cells expressing both IDO1 and TDO (in words) [3]: decreased Kyn production; also recorded: Partial inhibition of Kyn production
- Kyn production in A172 cells (in words) (A172 (TDO)): reduced

SMILES: Cn1c(=O)c(F)c(Nc2ccc(I)cc2F)c2c(=O)n(C[C@@H](O)CO)cnc21 [TAK-733]
- Kyn production in A172 cells (in words) (A172 (TDO)): attenuated Kyn production
- TDO expression (TDO [5]): reduction of TDO expression

SMILES: Cc1cc(C(=O)NOCCO)c(Nc2ccc(I)cc2F)n(C)c1=O [AZD8330]
- Kyn production in A172 cells (in words) (A172 (TDO)): attenuated Kyn production
- TDO expression (TDO [5]): reduction of TDO expression

- Inhibitory activity against rhTDO (in words) (rhTDO [7]; cell-free assay): did not inhibit
SMILES: CC(=O)Nc1cccc(-n2c(=O)n(C3CC3)c(=O)c3c(Nc4ccc(I)cc4F)n(C)c(=O)c(C)c32)c1 [trametinib]
- TDO protein expression (TDO [6]): downregulated
- ERK1/2 phosphorylation (ERK1/2): inhibition of ERK1/2 phosphorylation
- Kyn production in A172 cells (in words) (A172 (TDO)): decreased Kyn production in a dose-dependent manner
- TDO mRNA expression (TDO [5]; at 100 nM): downregulated
- Cell viability of A172 cells (in words) (A172 cells): without reducing cell viability

- Enzymatic activity of TDO (rhTDO [7]; at 1 μM or higher concentrations): inhibited the enzymatic activity of TDO
SMILES: NS(=O)(=O)NCCNc1nonc1C(=NO)Nc1ccc(F)c(Br)c1 [epacadostat]
- Kyn production in A172 cells expressing both IDO1 and TDO (in words) [3]: decreased Kyn production; also recorded: inhibited Kyn production more effectively
- Antitumor effect (CT26-Ido1 tumors): moderate effect without statistical significance
